# Results reported in ChEMBL document CHEMBL5107950, “Structure-based design of haloperidol analogues as inhibitors of acetyltransferase Eis from Mycobacterium tuberculosis to overcome kanamycin resistance” (RSC Med Chem, 2021).
# Activity calls are given as the source filed them. The calls are words filed in the database; no cut-off is given here.
# Experiments:
# [1] = tested on: Mycobacterium tuberculosis variant bovis; assay: Antibacterial activity against Mycobacterium bovis BCG ATCC 35734 assessed as inhibition of bacterial growth incubated upto 3 weeks hrs by resazurin dye based double-dilution method; assay type: functional; settings: BCG ATCC 35734, 504 h
# Outline: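 Double-dilution broth MIC. Media: M. smegmatis, Mueller-Hinton; M. abscessus, 7H9 + 0.05% Tween80 + 0.4% glycerol; mc²6230, 7H9 + 0.05% tyloxapol, 0.5% glycerol, 10% OADC, 0.2% casamino acids, 24 µg/mL pantothenate; other mycobacteria, 7H9 + 0.05% Tween80, 0.4% glycerol, 10% ADC. Inoculum from agar set to 0.5 McFarland, then diluted 1:100.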
# [2] = tested on: Mycobacterium tuberculosis variant bovis; assay: Antibacterial activity against Mycobacterium bovis BCG ATCC 35734 in presence of clarithromycin by checkerboard assay; assay type: functional, organism-based
# Outline: (§1)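 Checkerboard in 96-well plates. Antibiotic two-fold serially diluted along columns, haloperidol derivative two-fold along rows. Bacteria prepared as for the MIC determination. MICs alone and in combination used to calculate FICI. At least duplicate independent trials.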
# [3] = tested on: Mycobacterium tuberculosis variant bovis; assay: Antibacterial activity against Mycobacterium bovis BCG ATCC 35734 in presence of clofazimine by checkerboard assay; assay type: functional, organism-based; outline: as §1
# [4] = tested on: Mycobacterium tuberculosis variant bovis; assay: Synergistic antibacterial activity against Mycobacterium bovis BCG ATCC 35734 in presence of spectinomycin by checkerboard assay; assay type: functional, organism-based; outline: as §1
Compound,MIC [1],further results
COc1ccc(C(=O)CCCN2CCC(O)(c3ccc(Br)cc3)CC2)cc1,62.5 µM,–
O=C(CCCN1CCC(O)CC1)c1ccc(F)cc1,> 62.5 µM,–
CC1CC(C)CN(CCCC(=O)c2ccc(C(C)(C)C)cc2)C1 (stereo not drawn),31.3 µM,–
CC(C)(C)c1ccc(C(=O)CCCN2CCC(O)(c3ccc(F)cc3)CC2)cc1,15.6 µM,–
O=C(CCCN1CCC(O)(c2ccc(Cl)cc2)CC1)c1ccc(F)cc1 [HALOPERIDOL],62.5 µM,–
CC(=O)CCCN1CCC(O)(c2ccc(Cl)cc2)CC1,> 62.5 µM,–
O=C(CCCN1CCC(O)(c2ccc(Cl)cc2)CC1)c1ccc(Cl)cc1 [CHLOROHALOPERIDOL],62.5 µM,Activity [2]: Active; Activity [3]: Active; Activity [4]: Active
O=C(CCCN1CCC(O)(c2ccc(Br)cc2)CC1)c1ccccc1,> 62.5 µM,–
O=C(CCCN1CCC(O)(c2ccc(Br)cc2)CC1)c1ccc(Br)cc1,> 62.5 µM,–
CC(C)(C)c1ccc(C(=O)CCCN2CCC(O)(c3ccc(Br)cc3)CC2)cc1,3.9 µM,–
O=C(CCCN1CCC(O)(c2ccc(Br)cc2)CC1)c1ccc(Cl)cc1,15.6 µM,Activity [2]: Active; Activity [3]: Active; Activity [4]: Active
O=C(CCCN1CCC(O)(c2ccc(F)cc2)CC1)c1ccc(Br)cc1,62.5 µM,–
O=C(CN1CCC(O)(c2ccc(Cl)cc2)CC1)c1ccc(F)cc1,> 62.5 µM,–
O=C(CCCN1CCC(O)(c2ccc(Cl)cc2)CC1)c1ccccc1,62.5 µM,–
Cc1ccc(C(=O)CCCN2CCC(O)(c3ccc(Cl)cc3)CC2)cc1,15.6 µM,–
COc1ccc(C(=O)CCCN2CCC(O)(c3ccc(Cl)cc3)CC2)cc1,> 62.5 µM,–
CCc1ccc(C(=O)CCCN2CCC(O)(c3ccc(Cl)cc3)CC2)cc1,2 µM,–

Compound,MIC [1],further results
CC(C)(C)c1ccc(C(=O)CCCN2CCC(O)(c3ccc(Cl)cc3)CC2)cc1,3.9 µM,–
CC(C)c1ccc(C(=O)CCCN2CCC(O)(c3ccc(Cl)cc3)CC2)cc1,1 µM,–
CC1CCCCN1CCCOc1ccc(F)cc1 (stereo not drawn),3.9 µM,–
CC1CC(C)CN(CCCOc2ccc(F)cc2)C1 (stereo not drawn),15.6 µM,–
O=C(CCCN1CC=C(c2ccc(Cl)cc2)CC1)c1ccc(F)cc1,15.6 µM,–
O=C(CCCN1CCC(O)(c2ccccc2)CC1)c1ccc(F)cc1,> 62.5 µM,–
O=C(CCCN1CCC(O)(c2ccc(F)cc2)CC1)c1ccc(Cl)cc1,> 62.5 µM,Activity [2]: Active; Activity [3]: Active; Activity [4]: Active
O=C(CCCN1CCC(c2ccc(Cl)cc2)CC1)c1ccc(F)cc1,62.5 µM,–
Fc1ccc(OCCCN2CCC(c3ccccc3)CC2)cc1,> 62.5 µM,–
O=C(CCCN1CCCCC1)c1ccc(F)cc1 [PRIMAPERONE],> 62.5 µM,–
O=C(CCCN1CCC(O)(c2ccc(F)cc2)CC1)c1ccccc1,> 62.5 µM,–
O=C(CCCN1CCC(O)(c2ccc(Cl)cc2)CC1)c1ccc(Br)cc1,> 62.5 µM,–
O=C(CCCN1CCC(O)(c2ccc(F)cc2)CC1)c1ccc(F)cc1,> 62.5 µM,–
O=C(CCCN1CCC(O)(c2ccc(Br)cc2)CC1)c1ccc(F)cc1 [BROMPERIDOL],62.5 µM,–
Cc1ccc(S(=O)(=O)N2CCC(O)(c3ccc(Cl)cc3)CC2)cc1,> 62.5 µM,–
COc1ccc(C(=O)CCCN2CCC(O)(c3ccc(F)cc3)CC2)cc1,> 62.5 µM,–
NNC(=O)c1ccncc1 [ISONIAZID],≤ 1 µM,–
